NPY2 pot ag = potentiates or activates human NPY-Y2 receptor; cells expressing NPY-Y2, potentiator/agonist read-out; activation, % at 3.6 µM; 0.45% of 220,000 active; AID 1359; in the data active = activation above about 27%;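 also: cells stimulated with NPY near EC25 plus isoproterenol at EC100; 0% = vehicle plus submaximal agonist and 100% = vehicle plus saturating agonist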
Target sequence (P49146 whole entry, looked up): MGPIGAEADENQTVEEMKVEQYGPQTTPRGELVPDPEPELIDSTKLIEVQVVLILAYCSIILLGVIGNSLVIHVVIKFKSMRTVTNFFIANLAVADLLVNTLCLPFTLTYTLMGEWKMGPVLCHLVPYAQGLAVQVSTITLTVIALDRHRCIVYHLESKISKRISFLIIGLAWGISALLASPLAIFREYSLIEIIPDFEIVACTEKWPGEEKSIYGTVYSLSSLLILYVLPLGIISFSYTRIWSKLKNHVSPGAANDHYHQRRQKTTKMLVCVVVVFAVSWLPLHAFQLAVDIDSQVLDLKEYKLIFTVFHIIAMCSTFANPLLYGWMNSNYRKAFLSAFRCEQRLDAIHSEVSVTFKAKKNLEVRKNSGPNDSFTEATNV
NPY-Y1 antag = antagonists of human neuropeptide Y receptor Y1. P25929. HEK293-CNG Y1 cells, membrane potential fluorescence; NPY at EC95, then isoproterenol. inhibition, % at 3.6 µM. 1% of 200,000 active;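 active = inhibition above the campaign mean inhibition of all tested compounds plus 3 SD, cut at about 20% in these data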;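 also: 0% = DMSO wells given NPY plus isoproterenol and 100% = isoproterenol alone without NPY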
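Material: HEK293 cells with Y1 receptor plus CNG channel; times: compound incubation 1 h at room temperature, readout 45 min post-stimulation; signal: fluorescence, membrane potential probe; read-out basis: fluorescence ratio normalized to % inhibition between controls; benchmarks: full-block control isoproterenol-only wells, zero-block control NPY plus isoproterenol wells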
NPY1 pot ag = potentiators or agonists of human neuropeptide Y receptor Y1. AID 1304. NPY-Y1 expressing cells, potentiator/agonist activation. activation, % at 3.6 µM. P25929. 0.37% of 220,000 active; in the data active = activation above about 33%, passing the limit was not always enough;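 also: cells stimulated with NPY at EC10 then isoproterenol at EC100; 0% = low agonist plus stimulus and 100% = saturating agonist plus stimulus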
WT yeast gro inh = growth inhibition of WT yeast, mitochondrial fusion screen. inhibition, % at 10 µM. mitochondrial fusion phenotypic screen, WT strain. AID 1362. 2.1% of 190,000 active; in the data active = inhibition above about 58%; tested in S. cerevisiae
NPY Y2 blocker = antagonists of human neuropeptide Y receptor Y2. P49146. NPY-Y2 expressing cells, antagonist mode. inhibition, % at 2.7 µM. 0.99% of 140,000 active. AID 793; in the data active = inhibition above about 17%;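 also: 0% = vehicle with agonist challenge and 100% = reference antagonist with challenge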
RAM network inh = blocks the yeast RAM network. S. cerevisiae dse1pr::URA3 reporter, 5-FOA growth OD615, 2 d; analog-sensitive cbk1-as2 kinase mutant strain. 1.8% of 190,000 active. inhibition, % at 50 µM;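 active = inhibition above a set limit, 3 SD over mean compound inhibition, cut at about 8.4% in these data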;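 also: 0% = DMSO-only wells with no growth and 100% = 10 µM 1-NA-PP1 full growth; inhibition rescues growth on 5-FOA so higher OD means more RAM inhibition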
Numbers without * were called inactive. Rows were chosen to be rich in hits. Some 4.9% of all compounds tested hit in one or more screens of this group.

For Nc1ccc(-c2nc3ccc(C(=O)O)cc3s2)cc1 the results were NPY2 pot ag 8, NPY-Y1 antag -8, NPY1 pot ag -7, WT yeast gro inh 8, NPY Y2 blocker -2 and RAM network inh 9.1*.
O=C(O)c1ccc(NC2=C/C(=N/S(=O)(=O)c3ccccc3)c3ccccc3C2=O)cc1 was read as NPY2 pot ag 15, NPY-Y1 antag 9, NPY1 pot ag 9, WT yeast gro inh 48 and RAM network inh 5.
For C/C(=N\NC(=O)COc1ccccc1-c1ccccc1)c1cccnc1 the results were NPY2 pot ag 4, NPY-Y1 antag -2, NPY1 pot ag -4, WT yeast gro inh 18 and RAM network inh 0.
CC(Oc1ccccc1)c1ccnc2nc(N3CCOCC3)nn12 (configuration not stated) was read as NPY2 pot ag -17, NPY-Y1 antag -3, NPY1 pot ag -7, WT yeast gro inh 5 and RAM network inh 1.
Screening CCOC(=O)NC(Nc1nnc(C)s1)(C(=O)OCC)C(F)(F)F (configuration not stated) returned NPY2 pot ag 8, NPY-Y1 antag -5, NPY1 pot ag 5, WT yeast gro inh 3, NPY Y2 blocker 1 and RAM network inh 0.
Screening Cc1cccc(NC(=S)N(CCN(C)C)Cc2cc3cccc(C)c3[nH]c2=O)c1 returned NPY2 pot ag -12, NPY-Y1 antag 8, NPY1 pot ag -53, WT yeast gro inh -1, NPY Y2 blocker 8 and RAM network inh 1.
For COc1ccc(C2CC(c3ccc4ccccc4c3)=NN2C(=O)CN2CCC(C(N)=O)CC2)cc1 (configuration not stated) the results were NPY2 pot ag -20, NPY-Y1 antag 17, NPY1 pot ag -46, WT yeast gro inh -12 and RAM network inh 2.
Screening COC(=O)c1cc(NC(=O)CC2SC(=Nc3ccccc3)N(CCc3c[nH]c4ccccc34)C2=O)cc(C(=O)OC)c1 (configuration not stated) returned NPY2 pot ag 35*, NPY-Y1 antag -8, NPY1 pot ag 47*, WT yeast gro inh 8, NPY Y2 blocker -4 and RAM network inh 7.
CO/N=C/C(=N\Nc1ccc(OC)cc1)C(=O)c1ccc(F)cc1 was read as NPY2 pot ag -1, NPY-Y1 antag 1, NPY1 pot ag 2, WT yeast gro inh 1 and RAM network inh 9.2*.
`CCc1ccc(OCC(=O)NC(NC(=S)Nc2ccc(Cl)cc2)C(Cl)(Cl)Cl)cc1` (configuration not stated) gave NPY2 pot ag -5, NPY-Y1 antag -2, NPY1 pot ag -3, WT yeast gro inh 1, NPY Y2 blocker -3 and RAM network inh 9.5*.
Screening O=C(CCC1N=C2c3ccccc3N=C(SCc3cccc(Cl)c3)N2C1=O)NCc1ccco1 (configuration not stated) returned NPY2 pot ag -17, NPY-Y1 antag -5, NPY1 pot ag 13, WT yeast gro inh 59*, NPY Y2 blocker 1 and RAM network inh 7.
Screening O=C1c2ccccc2-c2onc3ccc(NCc4ccco4)c1c23 returned NPY2 pot ag 53*, NPY-Y1 antag -6, NPY1 pot ag 53*, WT yeast gro inh 66*, NPY Y2 blocker 6 and RAM network inh 8.
`CCSc1nnc(NC(=O)COc2ccc3ccccc3c2)s1` gave NPY2 pot ag -15, NPY-Y1 antag 13, NPY1 pot ag -31, WT yeast gro inh 84*, NPY Y2 blocker 10 and RAM network inh 5.
`Cc1ccc(Nc2c(-c3ccc(N4CCOCC4)cc3)nc3cnccn23)cc1` gave NPY2 pot ag 4 and NPY1 pot ag 14.
For COc1ccc2[nH]c(C(=O)O)c(NS(=O)(=O)c3ccc(Cl)s3)c2c1 the results were NPY2 pot ag 9, NPY-Y1 antag 3, NPY1 pot ag 1, WT yeast gro inh -5, NPY Y2 blocker 1 and RAM network inh 0.
`C=C(C)CN1C(=O)c2ccccc2C1=O` gave NPY2 pot ag 5, NPY-Y1 antag 1, NPY1 pot ag -7, WT yeast gro inh 4, NPY Y2 blocker 1 and RAM network inh 2.
CCN(CC)c1ccc(/C=N/NC(=O)Cc2cccs2)c(O)c1 was read as NPY2 pot ag 9, NPY-Y1 antag 3, NPY1 pot ag -3, WT yeast gro inh -24, NPY Y2 blocker 1 and RAM network inh 0.
Screening COc1ccc(-c2cc3nc(C)cc(N)n3n2)cc1 returned NPY2 pot ag 6, NPY-Y1 antag -2, NPY1 pot ag 9, WT yeast gro inh 11, NPY Y2 blocker 0 and RAM network inh 0.
For Cc1ccc(Nc2ncnc(N)n2)cc1 the results were NPY2 pot ag -8, NPY-Y1 antag 2, NPY1 pot ag 10, WT yeast gro inh -7 and RAM network inh 1.
Screening Cc1ccc(N/C=C/C(=O)c2sc(-c3ccccc3)nc2C)cc1 returned NPY2 pot ag -26, NPY-Y1 antag 13, NPY1 pot ag -15, WT yeast gro inh 9, NPY Y2 blocker 7 and RAM network inh 9.0*.
Screening O=c1cc2c(nn1Cc1ccc(Cl)cc1Cl)-c1ccccc1CC2 returned NPY2 pot ag -9, NPY-Y1 antag 8, NPY1 pot ag -45, WT yeast gro inh 76*, NPY Y2 blocker 2 and RAM network inh 1.
`O=C1[C@@H]2[C@H](Cc3ccc(O)cc3)N[C@]3(C(=O)Nc4ccccc43)[C@@H]2C(=O)N1c1ccc(F)cc1` gave NPY2 pot ag 5, NPY-Y1 antag -4, NPY1 pot ag 26, WT yeast gro inh -10, NPY Y2 blocker 3 and RAM network inh 1.
Screening Cc1ccc(N=N/C(=C\O)C(=O)c2ccc(Cl)cc2)cc1 returned NPY2 pot ag 18, NPY-Y1 antag 2, NPY1 pot ag 12, WT yeast gro inh 97* and RAM network inh 5.
Cc1ccccc1N1CCN(C(=O)c2ccc(Oc3ccc(C(F)(F)F)cn3)cc2)CC1 was read as NPY2 pot ag -25, NPY-Y1 antag 2, NPY1 pot ag -16, WT yeast gro inh 75*, NPY Y2 blocker 3 and RAM network inh 6.
CCC1CCCCN1C(=O)c1cc(-c2ccc(Cl)c(Cl)c2)on1 (configuration not stated) was read as NPY2 pot ag -19, NPY-Y1 antag 6, NPY1 pot ag -34, WT yeast gro inh 74*, NPY Y2 blocker 5 and RAM network inh 8.
For O=C(Nc1cccc(Cl)c1)c1cc(S(=O)(=O)NCCc2ccc(Cl)cc2)ccc1F the results were NPY2 pot ag 0, NPY-Y1 antag 0, NPY1 pot ag -9, WT yeast gro inh 46, NPY Y2 blocker -2 and RAM network inh 10*.
CCN1CCc2c(sc(NC(=O)Nc3ccc(Cl)c(Cl)c3)c2C(N)=O)C1 was read as NPY2 pot ag 14, NPY-Y1 antag 1, NPY1 pot ag 10, WT yeast gro inh 77*, NPY Y2 blocker -1 and RAM network inh -1.
For Cc1cccc(/C(N)=N/OC(=O)COc2ccc(Cl)c(C)c2)c1 the results were NPY2 pot ag 16, NPY-Y1 antag -3, NPY1 pot ag 1, WT yeast gro inh -6, NPY Y2 blocker 11 and RAM network inh 5.
